Test results: ChEMBL document CHEMBL2390929, “New nitric oxide donating 1,2,4-triazole/oxime hybrids: synthesis, investigation of anti-inflammatory, ulceroginic liability and antiproliferative activities” (Bioorg Med Chem, 2013)

Legend:
MDA-MB-468 = assay: Cytotoxicity against human MDA-MB-468 cells assessed as cell growth at 10^-5 M after 48 hrs by SRB assay; assay type: functional; conditions: MDA-MB-468, 48 h, read-out: Activity
How it was run: (§1)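 NCI 60-cell-line primary one-dose screen across nine tumour subpanels. Compound added at a single concentration of 10^-5 M and cultures incubated 48 h. Endpoint was sulforhodamine B protein staining read spectrophotometrically, with growth expressed as percent of untreated control cells.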

T47D = assay: Cytotoxicity against human T47D cells assessed as cell growth at 10^-5 M after 48 hrs by SRB assay; assay type: functional; conditions: read-out: Activity
How it was run: (§2)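 NCI-60 one-dose screen across nine tumour subpanels. Each agent added once at 10^-5 M, cultures incubated 48 h. Endpoint is sulforhodamine B protein staining read spectrophotometrically. Output is percent growth of treated cells relative to untreated controls.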

MDA-MB-231 = assay: Cytotoxicity against human MDA-MB-231 cells assessed as cell growth at 10^-5 M after 48 hrs by SRB assay; assay type: functional; conditions: MDA-MB-231, 48 h, read-out: Activity; how it was run: as §1
PC-3 = assay: Cytotoxicity against human PC3 cells assessed as cell growth at 10^-5 M after 48 hrs by SRB assay; assay type: functional; conditions: PC-3, 48 h, read-out: Activity; how it was run: as §1
SN12C = assay: Cytotoxicity against human SN12C cells assessed as cell growth at 10^-5 M after 48 hrs by SRB assay; assay type: functional; conditions: read-out: Activity; how it was run: as §2
ACHN = assay: Cytotoxicity against human ACHN cells assessed as cell growth at 10^-5 M after 48 hrs by SRB assay; assay type: functional; conditions: read-out: Activity; how it was run: as §1
OVCAR-4 = assay: Cytotoxicity against human OVCAR4 cells assessed as cell growth at 10^-5 M after 48 hrs by SRB assay; assay type: functional; conditions: OVCAR-4, 48 h, read-out: Activity; how it was run: as §1
OVCAR-3 = assay: Cytotoxicity against human OVCAR3 cells assessed as cell growth at 10^-5 M after 48 hrs by SRB assay; assay type: functional; conditions: OVCAR-3, 48 h, read-out: Activity; how it was run: as §1
UACC-257 = assay: Cytotoxicity against human UACC257 cells assessed as cell growth at 10^-5 M after 48 hrs by SRB assay; assay type: functional; conditions: UACC-257, 48 h, read-out: Activity; how it was run: as §2
SK-MEL-5 = assay: Cytotoxicity against human SK-MEL-5 cells assessed as cell growth at 10^-5 M after 48 hrs by SRB assay; assay type: functional; conditions: SK-MEL-5, 48 h, read-out: Activity; how it was run: as §2
MDA-MB-435 = assay: Cytotoxicity against human MDA-MB-435 cells assessed as cell growth at 10^-5 M after 48 hrs by SRB assay; assay type: functional; conditions: MDA-MB-435, 48 h, read-out: Activity; how it was run: as §1
LOX IMVI = assay: Cytotoxicity against human LOXIMVI cells assessed as cell growth at 10^-5 M after 48 hrs by SRB assay; assay type: functional; conditions: read-out: Activity; how it was run: as §1
SNB-19 = assay: Cytotoxicity against human SNB19 cells assessed as cell growth at 10^-5 M after 48 hrs by SRB assay; assay type: functional; conditions: SNB-19, 48 h, read-out: Activity; how it was run: as §2
SF-539 = assay: Cytotoxicity against human SF539 cells assessed as cell growth at 10^-5 M after 48 hrs by SRB assay; assay type: functional; conditions: SF-539, 48 h, read-out: Activity; how it was run: as §1
SF-268 = assay: Cytotoxicity against human SF268 cells assessed as cell growth at 10^-5 M after 48 hrs by SRB assay; assay type: functional; conditions: SF-268, 48 h, read-out: Activity; how it was run: as §1
HT-29 = assay: Cytotoxicity against human HT-29 cells assessed as cell growth at 10^-5 M after 48 hrs by SRB assay; assay type: functional; conditions: HT-29, 48 h, read-out: Activity; how it was run: as §1
HCT-116 = assay: Cytotoxicity against human HCT116 cells assessed as cell growth at 10^-5 M after 48 hrs by SRB assay; assay type: functional; conditions: HCT-116, 48 h, read-out: Activity; how it was run: as §1
COLO 205 = assay: Cytotoxicity against human COLO205 cells assessed as cell growth at 10^-5 M after 48 hrs by SRB assay; assay type: functional; conditions: COLO 205, 48 h, read-out: Activity; how it was run: as §1
NCI-H226 = assay: Cytotoxicity against human NCI-H226 cells assessed as cell growth at 10^-5 M after 48 hrs by SRB assay; assay type: functional; conditions: NCI-H226, 48 h, read-out: Activity; how it was run: as §1
HOP-62 = assay: Cytotoxicity against human HOP62 cells assessed as cell growth at 10^-5 M after 48 hrs by SRB assay; assay type: functional; conditions: HOP-62, 48 h, read-out: Activity; how it was run: as §1
RPMI-8226 = assay: Cytotoxicity against human RPMI8226 cells assessed as cell growth at 10^-5 M after 48 hrs by SRB assay; assay type: functional; conditions: RPMI-8226, 48 h, read-out: Activity; how it was run: as §1
HL-60(TB) = assay: Cytotoxicity against human HL-60(TB) cells assessed as cell growth at 10^-5 M after 48 hrs by SRB assay; assay type: functional; conditions: HL-60, 48 h, read-out: Activity
How it was run: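 NCI 60-cell-line one-dose screen: compound added to cultures at a single concentration of 10^-5 M, incubated 48 h. End point by sulforhodamine B protein staining, read spectrophotometrically. Value is percent growth of treated cells relative to untreated control cells.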

Rattus norvegicus [1] = assay: Antiinflammatory activity in albino rat assessed as inhibition of carrageenan-induced paw edema at 0.28 mmol/kg, po after 3 hrs relative to control; assay type: functional
How it was run: (§3)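 Adult male albino rats (120–140 g), four per group, fasted 24 h with water allowed. Test agent suspended in 0.5% w/v aqueous CMC and given orally at 0.28 mmol/kg; controls received CMC alone. After 30 min, 0.1 mL fresh 1% carrageenan in saline was injected subplantar into the right hind paw and saline into the left. Paw thickness was measured by Vernier caliper; % inhibition = [(VR−VL)control − (VR−VL)treated]/(VR−VL)control ×100. Mean ± SEM, one-way ANOVA.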

Rattus norvegicus [2] = assay: Antiinflammatory activity in albino rat assessed as inhibition of carrageenan-induced paw edema at 0.28 mmol/kg, po after 2 hrs relative to control; assay type: functional; how it was run: as §3
Rattus norvegicus [3] = assay: Antiinflammatory activity in albino rat assessed as inhibition of carrageenan-induced paw edema at 0.28 mmol/kg, po after 1 hr relative to control; assay type: functional; how it was run: as §3
[4] = Induction of nitric oxide release in phosphate buffer at pH 7.4 at 0.1 mM after 2 hrs by Griess method in presence of 0.5 mM of N-acetylcysteine; assay type: physicochemical; conditions: pH 7.4, 2 h, 100 µM
How it was run: (§4)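 Compound in DMF diluted to final 10^-4 M in 1:1 50 mM phosphate buffer pH 7.4/MeOH with 5×10^-4 M N-acetylcysteine, 37 °C. Aliquot mixed with Griess reagent, 10 min at room temperature, A546 read. Nitrite quantified against sodium nitrite standards (10–80 nmol/mL); NO expressed as mol/mol. n = 4 reaction mixtures per compound.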

[5] = Induction of nitric oxide release in phosphate buffer at pH 7.4 at 0.1 mM after 3 hrs by Griess method in presence of 0.5 mM of N-acetylcysteine; assay type: physicochemical; conditions: pH 7.4, 3 h, 100 µM; how it was run: as §4
[6] = Induction of nitric oxide release in phosphate buffer at pH 7.4 at 0.1 mM after 1 hr by Griess method in presence of 0.5 mM of N-acetylcysteine; assay type: physicochemical; conditions: pH 7.4, 1 h, 100 µM; how it was run: as §4
HOP-92 = assay: Cytotoxicity against human HOP92 cells assessed as cell growth at 10^-5 M after 48 hrs by SRB assay; assay type: functional; conditions: HOP-92, 48 h, read-out: Activity; how it was run: as §1

Compound	growth at 10 µM (MDA-MB-468)	growth at 10 µM (T47D)	growth at 10 µM (MDA-MB-231)	growth at 10 µM (PC-3)	growth at 10 µM (SN12C)	growth at 10 µM (ACHN)	growth at 10 µM (OVCAR-4)	growth at 10 µM (OVCAR-3)	growth at 10 µM (UACC-257)	growth at 10 µM (SK-MEL-5)	growth at 10 µM (MDA-MB-435)	growth at 10 µM (LOX IMVI)	growth at 10 µM (SNB-19)	growth at 10 µM (SF-539)	growth at 10 µM (SF-268)	growth at 10 µM (HT-29)	growth at 10 µM (HCT-116)	growth at 10 µM (COLO 205)	growth at 10 µM (NCI-H226)	growth at 10 µM (HOP-62)	also measured
O/N=C(/CSc1nnc(-c2ccccc2)n1-c1ccccc1)c1ccccc1	93%	98%	68.4%	82.8%	99.7%	117%	86.6%	92.3%	87.6%	89.2%	97.5%	104%	84.8%	120%	104%	91.6%	92.3%	107%	95.6%	109%	growth at 10 µM (RPMI-8226): 85.6%; growth at 10 µM (HL-60(TB)): 92.2%; inhibition in vivo at 280 µmol/kg (Rattus norvegicus [1]): 65%; inhibition in vivo at 280 µmol/kg (Rattus norvegicus [2]): 63%; inhibition in vivo at 280 µmol/kg (Rattus norvegicus [3]): 60%; Activity [4]: 0.1 mol/mol; Activity [5]: 0.12 mol/mol; Activity [6]: 0.06 mol/mol
COc1cc(-c2nnc(SC/C(=N/O)c3ccccc3)n2-c2ccccc2)cc(OC)c1OC	119%	88.8%	93.7%	92.1%	95.8%	99.3%	84.8%	114%	102%	84.6%	104%	91.7%	95.2%	102%	114%	99.5%	92.7%	108%	94.1%	101%	growth at 10 µM (HOP-92): 81.2%; growth at 10 µM (RPMI-8226): 73.6%; growth at 10 µM (HL-60(TB)): 81.1%; inhibition in vivo at 280 µmol/kg (Rattus norvegicus [1]): 64%; inhibition in vivo at 280 µmol/kg (Rattus norvegicus [2]): 61%; inhibition in vivo at 280 µmol/kg (Rattus norvegicus [3]): 61%; Activity [4]: 0.11 mol/mol; Activity [5]: 0.12 mol/mol; Activity [6]: 0.07 mol/mol
C=CCn1c(SC/C(=N\O)c2ccccc2)nnc1-c1ccc(OC)c(OC)c1	105%	90.4%	94.4%	96.5%	98.2%	97.8%	91%	110%	102%	101%	105%	88.2%	99.5%	95.6%	105%	93.5%	112%	106%	103%	92.2%	growth at 10 µM (HOP-92): 81.9%; growth at 10 µM (RPMI-8226): 83.7%; growth at 10 µM (HL-60(TB)): 72.3%; inhibition in vivo at 280 µmol/kg (Rattus norvegicus [1]): 58%; inhibition in vivo at 280 µmol/kg (Rattus norvegicus [2]): 57%; inhibition in vivo at 280 µmol/kg (Rattus norvegicus [3]): 53%; Activity [4]: 0.15 mol/mol; Activity [5]: 0.17 mol/mol; Activity [6]: 0.09 mol/mol
CCn1c(SC/C(=N/O)c2ccccc2)nnc1-c1ccccc1	108%	120%	94.6%	81.2%	88.5%	105%	85.5%	121%	104%	100%	105%	104%	99%	93.7%	108%	104%	101%	115%	108%	111%	growth at 10 µM (HOP-92): 62.5%; growth at 10 µM (RPMI-8226): 89.7%; growth at 10 µM (HL-60(TB)): 103%; inhibition in vivo at 280 µmol/kg (Rattus norvegicus [1]): 72%; inhibition in vivo at 280 µmol/kg (Rattus norvegicus [2]): 69%; inhibition in vivo at 280 µmol/kg (Rattus norvegicus [3]): 65%; Activity [4]: 0.08 mol/mol; Activity [5]: 0.12 mol/mol; Activity [6]: 0.06 mol/mol
